Results: ChEMBL document CHEMBL1139222, “Discovering potassium channel blockers from synthetic compound database by using structure-based virtual screening in conjunction with electrophysiological assay” (J Med Chem, 2007)
Calls of active or inactive are those of the source. The rule behind the calls is not given here.

Assays:
[1] = Blockade of voltage-gated potassium channel assessed as inhibition of fast transient potassium current in Sprague-Dawley rat hippocampal neurons by whole cell voltage clamp method; format: tissue-based; details: Hippocampus
Outline: (§1)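 CA1 pyramidal neurons were acutely dissociated from 5- to 9-day-old Sprague-Dawley rats (500 µm minislices, protease XXIII 3 mg/mL, 32 °C, 8 min). Whole-cell voltage clamp was run at 21-23 °C with KCl 140 mM pipettes and leak subtraction. Compound was applied externally by rapid solution changer across a concentration range. IA was read as peak amplitude and IK at 300 ms latency. IC50 came from concentration-response curve fitting.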

Rattus norvegicus = species on record: Rattus norvegicus; assay: Selectivity for inhibition of delayed rectifier potassium current over inhibition of fast transient potassium current at potassium channel in Sprague-Dawley rat hippocampal neurons; format: tissue-based; details: Hippocampus
[2] = Blockade of voltage-gated potassium channel assessed by inhibition of delayed rectifier potassium current in Sprague-Dawley rat hippocampal neurons by whole cell voltage clamp method; format: tissue-based; details: Hippocampus; outline: as §1
Hippocampus [3] = assay: Inhibition of delayed rectifier potassium current in Sprague-Dawley rat hippocampal neurons at 100 uM; format: functional, tissue-based
Outline: (§2)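 IK was recorded by whole-cell voltage clamp (21-23 °C, 3-4 MΩ KCl-based pipettes) in dissociated CA1 pyramidal neurons from 5- to 9-day-old Sprague-Dawley rats. Compound was applied intracellularly at the stated concentration. IK amplitude was measured at 300 ms latency, normalized and followed over time after application. Values are mean ± SEM, n = 5.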

Hippocampus [4] = assay: Inhibition of fast transient potassium current in Sprague-Dawley rat hippocampal neurons at 100 uM by whole cell voltage clamp method; format: functional
Outline: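 In the primary screen, 100 µM compound was dissolved in external solution and delivered by rapid solution changer to dissociated CA1 pyramidal neurons from 5- to 9-day-old Sprague-Dawley rats. Whole-cell voltage clamp was run at 21-23 °C, with series resistance compensated 75-85% and online leak subtraction. Fast transient K+ current (IA) was measured as peak amplitude.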

Hippocampus [5] = assay: Inhibition of delayed rectifier potassium current in Sprague-Dawley rat hippocampal neurons at 300 uM; format: functional, tissue-based; outline: as §2
Hippocampus [6] = assay: Inhibition of delayed rectifier potassium current in Sprague-Dawley rat hippocampal neurons at 30 uM; format: functional, tissue-based; outline: as §2
Hippocampus [7] = assay: Inhibition of delayed rectifier potassium current in Sprague-Dawley rat hippocampal neurons at 1 mM; format: functional, tissue-based
Outline: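 CA1 pyramidal neurons acutely dissociated from 5- to 9-day-old Sprague-Dawley rats (protease XXIII 3 mg/mL, 32 °C, 8 min). Whole-cell voltage clamp at 21-23 °C, 3-4 MΩ electrodes with KCl pipet solution, 75-85% series-resistance compensation, online leak subtraction. Compound dissolved in external solution and delivered by rapid solution changer. IK amplitude read at 300 ms latency.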

Hippocampus [8] = assay: Inhibition of delayed rectifier potassium current in Sprague-Dawley rat hippocampal neurons at 10 uM; format: functional, tissue-based; outline: as §2

SMILES | IC50 [1] [µM] | Ratio IC50 (Rattus norvegicus) | IC50 [2] [µM] | Activity (Hippocampus [3]) | inhibition at 100 µM (Hippocampus [4]) [%] | Activity (Hippocampus [5]) | Activity (Hippocampus [6]) | Activity (Hippocampus [7]) | Activity (Hippocampus [8])
O=S(=O)(CCN1CCN(Cc2ccccc2)CC1)c1ccc(Cl)cc1 | 980 | 16.3 | 60 | inactive | 11 |  |  |  | 
Cc1nc(-c2cccnc2)nc(NCCN)c1Cl | 244 | 2.9 | 83 |  | 9 | inactive |  |  | 
NC(COc1ccccc1)c1ccc2c(c1)OCCO2 (stereo not given) | 737 | 11 | 67 | inactive | 20 |  |  |  | 
NCCNS(=O)(=O)c1cccc2c(Cl)cccc12 | 124 | 6.9 | 18 |  | 27 |  | inactive |  | 
COc1ccc2c(CCN)c[nH]c2c1 | 524 |  | 972 |  | 10 |  |  | inactive | 
Cc1ccc(S(=O)(=O)NCCOCCOCCOCCNS(=O)(=O)c2ccc(C)cc2)cc1 | 28 | 13.3 | 2.1 |  | 63 | inactive |  |  | inactive
